Results as given in ChEMBL document CHEMBL1687714, “Genetic analysis of fenhexamid-resistant field isolates of the phytopathogenic fungus Botrytis cinerea” (Antimicrob Agents Chemother, 2008).
Converted amounts (≈) assume the structure as drawn. The source made the active and inactive calls. The calls are words filed in the database; no cut-off is given here.

What was measured:
Format in all cases: functional, organism-based
[1] = test system: Botrytis cinerea; assay: Antifungal activity against highly fenhexamid-resistant Botrytis cinerea 520b assessed as inhibition of germ tube elongation after 24 hrs
[2] = test system: Botrytis cinerea; assay: Antifungal activity against highly fenhexamid-resistant Botrytis cinerea MK3-9 assessed as inhibition of germ tube elongation after 24 hrs; conditions: MK3-9, 24 h
[3] = test system: Botrytis cinerea; assay: Antifungal activity against highly fenhexamid-resistant Botrytis cinerea 379b assessed as inhibition of germ tube elongation after 24 hrs
[4] = test system: Botrytis cinerea; assay: Antifungal activity against highly fenhexamid-resistant Botrytis cinerea 05-221 assessed as inhibition of mycelium growth measured over 5 days; conditions: 05-221, 120 h
[5] = test system: Botrytis cinerea; assay: Antifungal activity against moderately to slightly fenhexamid-resistant Botrytis cinerea 286 assessed as inhibition of germ tube elongation after 24 hrs; conditions: Botrytis cinerea, 286, 24 h
[6] = test system: Botrytis cinerea; assay: Antifungal activity against highly fenhexamid-resistant Botrytis cinerea 264 assessed as inhibition of mycelium growth measured over 5 days; conditions: Botrytis cinerea, 264, 120 h
[7] = test system: Botrytis cinerea; assay: Antifungal activity against highly fenhexamid-resistant Botrytis cinerea 05-221 assessed as inhibition of germ tube elongation after 24 hrs; conditions: 05-221, 24 h
[8] = test system: Botrytis cinerea; assay: Antifungal activity against moderately to slightly fenhexamid-resistant Botrytis cinerea 05-ABA assessed as inhibition of germ tube elongation after 24 hrs
[9] = test system: Botrytis cinerea; assay: Antifungal activity against Botrytis cinerea 286 harboring TELerg S336C mutant at 1 ug/ml relative to wild-type
Procedure, shortened: (§1)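 In the dominance test, the recipient strains 453b and 286 were transformed with different erg27 alleles. Spores of the transformants were grown on YSS medium containing fenhexamid at different concentrations and 50 µg ml–1 hygromycin B. Parental strains were grown without hygromycin. Growth was scored after 7 days at 21°C.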

[10] = test system: Botrytis cinerea; assay: Antifungal activity against Botrytis cinerea 286 harboring TELerg S336C mutant at 2 ug/ml relative to wild-type; procedure, shortened: as §1
[11] = test system: Botrytis cinerea; assay: Antifungal activity against highly fenhexamid-resistant Botrytis cinerea 05-PV Reims assessed as inhibition of mycelium growth measured over 5 days; conditions: 120 h
[12] = test system: Botrytis cinerea; assay: Antifungal activity against Botrytis cinerea 1837 expressing erg27 HydR3+ alleles assessed as appearance of dense mycelium up to 20 ug/ml
Procedure, shortened: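 Spores of parental strains were spread on YSS (synthetic complete) medium containing fenhexamid at several concentrations, without hygromycin B. Growth was scored after 7 days at 21°C.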

[13] = test system: Botrytis cinerea; assay: Antifungal activity against moderately to slightly fenhexamid-resistant Botrytis cinerea 452 assessed as inhibition of germ tube elongation after 24 hrs; conditions: Botrytis cinerea, 452, 24 h
[14] = test system: Botrytis cinerea; assay: Antifungal activity against highly fenhexamid-resistant Botrytis cinerea 506b assessed as inhibition of germ tube elongation after 24 hrs
[15] = test system: Botrytis cinerea; assay: Antifungal activity against fenhexamid-senistive Botrytis cinerea SAS56 assessed as inhibition of germ tube elongation after 24 hrs; conditions: SAS56, 24 h
[16] = test system: Botrytis cinerea; assay: Antifungal activity against highly fenhexamid-resistant Botrytis cinerea 440a assessed as inhibition of germ tube elongation after 24 hrs
[17] = test system: Botrytis cinerea; assay: Antifungal activity against highly fenhexamid-resistant Botrytis cinerea 533 assessed as inhibition of mycelium growth measured over 5 days; conditions: Botrytis cinerea, 533, 120 h
[18] = test system: Botrytis cinerea; assay: Antifungal activity against HydR3 deficient Botrytis cinerea 453 harboring TELerg N369D mutant at 1 ug/ml relative to wild-type; procedure, shortened: as §1
[19] = test system: Botrytis cinerea; assay: Antifungal activity against Botrytis cinerea 286 harboring TELerg S336C mutant at 10 ug/ml relative to wild-type; procedure, shortened: as §1
[20] = test system: Botrytis cinerea; assay: Antifungal activity against highly fenhexamid-resistant Botrytis cinerea 506a assessed as inhibition of germ tube elongation after 24 hrs
[21] = test system: Botrytis cinerea; assay: Antifungal activity against moderately to slightly fenhexamid-resistant Botrytis cinerea 453b assessed as inhibition of germ tube elongation after 24 hrs
[22] = test system: Botrytis cinerea; assay: Antifungal activity against moderately to slightly fenhexamid-resistant Botrytis cinerea 05-1.27 assessed as inhibition of mycelium growth measured over 5 days; conditions: 05-1.27, 120 h
[23] = test system: Botrytis cinerea; assay: Antifungal activity against highly fenhexamid-resistant Botrytis cinerea 223b assessed as inhibition of mycelium growth measured over 5 days; conditions: 120 h
[24] = test system: Botrytis cinerea; assay: Antifungal activity against highly fenhexamid-resistant Botrytis cinerea 118 assessed as inhibition of germ tube elongation after 24 hrs; conditions: Botrytis cinerea, 118, 24 h
[25] = test system: Botrytis cinerea; assay: Antifungal activity against highly fenhexamid-resistant Botrytis cinerea 05-AVB assessed as inhibition of mycelium growth measured over 5 days; conditions: 120 h
[26] = test system: Botrytis cinerea; assay: Antifungal activity against highly fenhexamid-resistant Botrytis cinerea 264 assessed as inhibition of germ tube elongation after 24 hrs; conditions: Botrytis cinerea, 264, 24 h
[27] = test system: Botrytis cinerea; assay: Antifungal activity against fenhexamid-senistive Botrytis cinerea B05.10 assessed as inhibition of mycelium growth measured over 5 days; conditions: B05.10, 120 h
[28] = test system: Botrytis cinerea; assay: Antifungal activity against moderately to slightly fenhexamid-resistant Botrytis cinerea 286 assessed as inhibition of mycelium growth measured over 5 days; conditions: Botrytis cinerea, 286, 120 h
[29] = test system: Botrytis cinerea; assay: Antifungal activity against highly fenhexamid-resistant Botrytis cinerea 179 assessed as inhibition of mycelium growth measured over 5 days; conditions: Botrytis cinerea, 179, 120 h
[30] = test system: Botrytis cinerea; assay: Antifungal activity against HydR3 deficient Botrytis cinerea 453 harboring TELerg F412I mutant at 1 ug/ml relative to wild-type; procedure, shortened: as §1
[31] = test system: Botrytis cinerea; assay: Antifungal activity against HydR3 deficient Botrytis cinerea 453 harboring TELerg N369D mutant at 5 ug/ml relative to wild-type; procedure, shortened: as §1
[32] = test system: Botrytis cinerea; assay: Antifungal activity against fenhexamid-senistive Botrytis cinerea SAS405 assessed as inhibition of mycelium growth measured over 5 days; conditions: SAS405, 120 h
[33] = test system: Botrytis cinerea; assay: Antifungal activity against moderately to slightly fenhexamid-resistant Botrytis cinerea 221 assessed as inhibition of mycelium growth measured over 5 days; conditions: Botrytis cinerea, 221, 120 h
[34] = test system: Botrytis cinerea; assay: Antifungal activity against highly fenhexamid-resistant Botrytis cinerea 05-PV Reims assessed as inhibition of germ tube elongation after 24 hrs
[35] = test system: Botrytis cinerea; assay: Antifungal activity against highly fenhexamid-resistant Botrytis cinerea 223a assessed as inhibition of mycelium growth measured over 5 days; conditions: 120 h
[36] = test system: Botrytis cinerea; assay: Antifungal activity against moderately to slightly fenhexamid-resistant Botrytis cinerea 454 assessed as inhibition of germ tube elongation after 24 hrs; conditions: Botrytis cinerea, 454, 24 h
[37] = test system: Botrytis cinerea; assay: Antifungal activity against highly fenhexamid-resistant Botrytis cinerea MK3-1 assessed as inhibition of germ tube elongation after 24 hrs; conditions: MK3-1, 24 h
[38] = test system: Botrytis cinerea; assay: Antifungal activity against highly fenhexamid-resistant Botrytis cinerea 1837 assessed as inhibition of germ tube elongation after 24 hrs; conditions: Botrytis cinerea, 1837, 24 h
[39] = test system: Botrytis cinerea; assay: Antifungal activity against highly fenhexamid-resistant Botrytis cinerea 223b assessed as inhibition of germ tube elongation after 24 hrs
[40] = test system: Botrytis cinerea; assay: Antifungal activity against moderately to slightly fenhexamid-resistant Botrytis cinerea 202 assessed as inhibition of mycelium growth measured over 5 days; conditions: Botrytis cinerea, 202, 120 h
[41] = test system: Botrytis cinerea; assay: Antifungal activity against moderately to slightly fenhexamid-resistant Botrytis cinerea 453a assessed as inhibition of mycelium growth measured over 5 days; conditions: 120 h
[42] = test system: Botrytis cinerea; assay: Antifungal activity against highly fenhexamid-resistant Botrytis cinerea MK5-2 assessed as inhibition of germ tube elongation after 24 hrs; conditions: MK5-2, 24 h
[43] = test system: Botrytis cinerea; assay: Antifungal activity against highly fenhexamid-resistant Botrytis cinerea 520a assessed as inhibition of germ tube elongation after 24 hrs

**Q.** `CC1(C(=O)Nc2ccc(O)c(Cl)c2Cl)CCCCC1` [FENHEXAMID] was tested. Which EC50 [1] did it give?
**A.** Its EC50 is 8 µg/mL (≈ 26.5 µM).

**Q.** And the EC50 [2]?
**A.** The EC50 was over 5 µg/mL.

**Q.** And the EC50 [3]?
**A.** Its EC50 is over 10 µg/mL.

**Q.** And the EC50 [4]?
**A.** Its EC50 is 7 µg/mL (≈ 23.2 µM).

**Q.** And the EC50 [5]?
**A.** The EC50 was 4 µg/mL (≈ 13.2 µM).

**Q.** What about the EC50 [6] of the same compound?
**A.** The EC50 was over 10 µg/mL.

**Q.** And the EC50 [7]?
**A.** The EC50 was over 10 µg/mL.

**Q.** What about the EC50 [8] of the same compound?
**A.** Its EC50 is 0.8 µg/mL (≈ 2.65 µM).

**Q.** And the Activity [9]?
**A.** Its Activity is “inactive”.

**Q.** And the Activity [10]?
**A.** The Activity was “inactive”.

**Q.** And the EC50 [11]?
**A.** The EC50 was over 10 µg/mL.

**Q.** And the Activity [12]?
**A.** The Activity was “inactive”.

**Q.** What about the EC50 [13] of the same compound?
**A.** The EC50 was 2.5 µg/mL (≈ 8.27 µM).

**Q.** And the EC50 [14]?
**A.** Its EC50 is over 10 µg/mL.

**Q.** And the EC50 [15]?
**A.** The EC50 was under 0.1 µg/mL.

**Q.** And the EC50 [16]?
**A.** The EC50 was over 10 µg/mL.

**Q.** And the EC50 [17]?
**A.** The EC50 was 10 µg/mL (≈ 33.1 µM).

**Q.** And the Activity [18]?
**A.** The Activity was “inactive”.

**Q.** What about the Activity [19] of the same compound?
**A.** The Activity was “inactive”.

**Q.** And the EC50 [20]?
**A.** Its EC50 is over 10 µg/mL.

**Q.** And the EC50 [21]?
**A.** Its EC50 is 2 µg/mL (≈ 6.62 µM).

**Q.** What about the EC50 [22] of the same compound?
**A.** Its EC50 is 0.2 µg/mL (≈ 0.662 µM).

**Q.** And the EC50 [23]?
**A.** Its EC50 is over 10 µg/mL.

**Q.** And the EC50 [24]?
**A.** The EC50 was over 10 µg/mL.

**Q.** What about the EC50 [25] of the same compound?
**A.** Its EC50 is 5 µg/mL (≈ 16.5 µM).

**Q.** And the EC50 [26]?
**A.** The EC50 was over 10 µg/mL.

**Q.** And the EC50 [27]?
**A.** The EC50 was under 0.03 µg/mL.

**Q.** And the EC50 [28]?
**A.** Its EC50 is 1.5 µg/mL (≈ 4.96 µM).

**Q.** And the EC50 [29]?
**A.** Its EC50 is over 10 µg/mL.

**Q.** And the Activity [30]?
**A.** Its Activity is “inactive”.

**Q.** And the Activity [31]?
**A.** Its Activity is “inactive”.

**Q.** What about the EC50 [32] of the same compound?
**A.** The EC50 was under 0.1 µg/mL.

**Q.** What about the EC50 [33] of the same compound?
**A.** Its EC50 is 0.2 µg/mL (≈ 0.662 µM).

**Q.** What about the EC50 [34] of the same compound?
**A.** The EC50 was over 10 µg/mL.

**Q.** And the EC50 [35]?
**A.** Its EC50 is over 10 µg/mL.

**Q.** What about the EC50 [36] of the same compound?
**A.** Its EC50 is 0.5 µg/mL (≈ 1.65 µM).

**Q.** And the EC50 [37]?
**A.** Its EC50 is over 5 µg/mL.

**Q.** And the EC50 [38]?
**A.** The EC50 was over 10 µg/mL.

**Q.** And the EC50 [39]?
**A.** The EC50 was over 10 µg/mL.

**Q.** And the EC50 [40]?
**A.** Its EC50 is under 0.3 µg/mL.

**Q.** What about the EC50 [41] of the same compound?
**A.** The EC50 was 2 µg/mL (≈ 6.62 µM).

**Q.** And the EC50 [42]?
**A.** Its EC50 is over 5 µg/mL.

**Q.** What about the EC50 [43] of the same compound?
**A.** Its EC50 is 10 µg/mL (≈ 33.1 µM).
